Source: ChEMBL document CHEMBL5303300, “EUbOPEN Chemogenomics Library - Multiplex” (2023)
“And” between values parts separate entries of the source, which are not always exact repeats. Equal entries are not always repeated.

Tested on: Fibroblast
Assay: Multiplex assay against human fibroblast
Format: toxicity, cell-based
Conditions: number of replicates 2
Method in brief: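 Live cells carried four stains from seeding: Hoechst33342, BioTracker Green Microtubule Cytoskeleton Dye, MitoTracker Red and Annexin V Alexa Fluor 680. They were imaged on a CQ1 microscope at 37°C and 5% CO2 after compound addition. Using CellPathfinder machine-learning gating, cells were split into Hoechst high-intensity objects or normal cells, normal cells into healthy, pyknosed or fragmented nuclei, and pyknosed cells into mitotic or apoptotic; tubulin, mitochondrial-mass and membrane-permeability phenotypes are per cents of healthy-nucleus cells.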

[1] = 12 h, 1 µM, compound concentration 1 uM
[2] = 12 h, 10 µM, compound concentration 10 uM
[3] = 24 h, 1 µM, compound concentration 1 uM
[4] = 24 h, 10 µM, compound concentration 10 uM
[5] = 48 h, 1 µM, compound concentration 1 uM
[6] = 48 h, 10 µM, compound concentration 10 uM

CCCN(CCc1cccs1)[C@H]1CCc2c(O)cccc2C1 [ROTIGOTINE]
Population Apoptotic (%) [1]: 73% and 35% | Population Fragmented Nuclei (%) [1]: 9% and 11% | Population Healthy Nuclei (%) [1]: 76% and 71% | Population Hoechst High Intensity Objects (%) [1]: 0% | Population Membrane Permeable-Phenotype (%) [1]: 6% and 3% | Population Mitochondria Different-Phenotype (%) [1]: 2% and 0% | Population Mitotic Cells (%) [1]: 26% and 64% | Population Normal (%) [1]: 100% and 99% | Population Pyknosed Nuclei (%) [1]: 14% and 16% | Population Tubulin-Different-Phenotype (%) [1]: 15% and 10% | Population Fragmented Nuclei (%) [2]: 17% and 18% | Population Healthy Nuclei (%) [2]: 78% and 73% | Population Hoechst High Intensity Objects (%) [2]: 0% | Population Membrane Permeable-Phenotype (%) [2]: 0% and 1% | Population Mitochondria Different-Phenotype (%) [2]: 0% and 1% | Population Mitotic Cells (%) [2]: 50% and 86% | Population Normal (%) [2]: 100% | Population Pyknosed Nuclei (%) [2]: 4% and 7% | Population Tubulin-Different-Phenotype (%) [2]: 13% and 14% | Population Apoptotic (%) [3]: 52% and 46% | Population Fragmented Nuclei (%) [3]: 9% and 12% | Population Healthy Nuclei (%) [3]: 81% and 75% | Population Hoechst High Intensity Objects (%) [3]: 0% | Population Membrane Permeable-Phenotype (%) [3]: 4% | Population Mitochondria Different-Phenotype (%) [3]: 0% and 1% | Population Mitotic Cells (%) [3]: 47% and 53% | Population Normal (%) [3]: 100% and 99% | Population Pyknosed Nuclei (%) [3]: 9% and 12% | Population Tubulin-Different-Phenotype (%) [3]: 7% and 6% | Population Fragmented Nuclei (%) [4]: 24% and 14% | Population Healthy Nuclei (%) [4]: 71% and 80% | Population Hoechst High Intensity Objects (%) [4]: 0% | Population Membrane Permeable-Phenotype (%) [4]: 1% and 0% | Population Mitochondria Different-Phenotype (%) [4]: 0% and 2% | Population Normal (%) [4]: 100% | Population Pyknosed Nuclei (%) [4]: 3% and 5% | Population Tubulin-Different-Phenotype (%) [4]: 10% and 8% | Population Apoptotic (%) [5]: 36% and 68% | Population Fragmented Nuclei (%) [5]: 11% and 13% | Population Healthy Nuclei (%) [5]: 82% and 79% | Population Hoechst High Intensity Objects (%) [5]: 0% | Population Membrane Permeable-Phenotype (%) [5]: 3% and 2% | Population Mitochondria Different-Phenotype (%) [5]: 0% | Population Mitotic Cells (%) [5]: 63% and 31% | Population Normal (%) [5]: 100% | Population Pyknosed Nuclei (%) [5]: 5% and 7% | Population Tubulin-Different-Phenotype (%) [5]: 5% and 3% | Population Apoptotic (%) [6]: 87% and 80% | Population Fragmented Nuclei (%) [6]: 19% and 20% | Population Healthy Nuclei (%) [6]: 76% and 77% | Population Hoechst High Intensity Objects (%) [6]: 0% | Population Membrane Permeable-Phenotype (%) [6]: 3% and 1% | Population Mitochondria Different-Phenotype (%) [6]: 0% | Population Mitotic Cells (%) [6]: 12% and 20% | Population Normal (%) [6]: 100% | Population Pyknosed Nuclei (%) [6]: 4% and 2% | Population Tubulin-Different-Phenotype (%) [6]: 9% and 3%

CS(=O)(=O)c1ccc(C(=O)Nc2cccc(COc3ccc(Br)cc3CN3CC[C@H](O)C3)c2)cc1.O=CO
Population Fragmented Nuclei (%) [1]: 13% and 4% | Population Healthy Nuclei (%) [1]: 48% and 65% | Population Hoechst High Intensity Objects (%) [1]: 0% | Population Mitotic Cells (%) [1]: 52% | Population Normal (%) [1]: 100% | Population Pyknosed Nuclei (%) [1]: 37% and 30% | Total Cell Count [1]: 166 and 138 | Population Fragmented Nuclei (%) [2]: 15% and 22% | Population Healthy Nuclei (%) [2]: 55% and 64% | Population Hoechst High Intensity Objects (%) [2]: 0% | Population Mitotic Cells (%) [2]: 51% | Population Normal (%) [2]: 100% | Population Pyknosed Nuclei (%) [2]: 30% | Total Cell Count [2]: 180 and 311 | Population Fragmented Nuclei (%) [3]: 9% and 14% | Population Healthy Nuclei (%) [3]: 54% and 50% | Population Hoechst High Intensity Objects (%) [3]: 0% | Population Normal (%) [3]: 100% and 99% | Total Cell Count [3]: 142 and 175 | Population Fragmented Nuclei (%) [4]: 18% and 28% | Population Healthy Nuclei (%) [4]: 57% and 60% | Population Hoechst High Intensity Objects (%) [4]: 0% | Population Mitotic Cells (%) [4]: 29% and 31% | Population Normal (%) [4]: 99% | Population Pyknosed Nuclei (%) [4]: 10% | Total Cell Count [4]: 214 and 336 | Population Fragmented Nuclei (%) [5]: 14% and 21% | Population Healthy Nuclei (%) [5]: 55% and 59% | Population Hoechst High Intensity Objects (%) [5]: 0% and 1% | Population Mitotic Cells (%) [5]: 36% and 22% | Population Normal (%) [5]: 100% and 98% | Population Pyknosed Nuclei (%) [5]: 29% and 19% | Total Cell Count [5]: 147 and 164 | Population Fragmented Nuclei (%) [6]: 28% and 31% | Population Healthy Nuclei (%) [6]: 62% and 61% | Population Hoechst High Intensity Objects (%) [6]: 0% | Population Mitotic Cells (%) [6]: 4% and 13% | Population Normal (%) [6]: 100% and 99% | Population Pyknosed Nuclei (%) [6]: 9% | Total Cell Count [6]: 253 and 402

CCCCOc1c(C(=O)c2c(F)cc(C)cc2F)c[nH]c2nncc1-2
Population Apoptotic (%) [1]: 52% and 40% | Population Fragmented Nuclei (%) [1]: 11% and 8% | Population Healthy Nuclei (%) [1]: 61% and 73% | Population Hoechst High Intensity Objects (%) [1]: 0% | Population Membrane Permeable-Phenotype (%) [1]: 8% and 5% | Population Mitochondria Different-Phenotype (%) [1]: 0% | Population Mitotic Cells (%) [1]: 47% and 60% | Population Normal (%) [1]: 100% | Population Pyknosed Nuclei (%) [1]: 27% and 18% | Population Tubulin-Different-Phenotype (%) [1]: 21% and 12% | Total Cell Count [1]: 200 and 276 | Population Apoptotic (%) [2]: 57% and 64% | Population Fragmented Nuclei (%) [2]: 10% and 8% | Population Healthy Nuclei (%) [2]: 64% and 57% | Population Hoechst High Intensity Objects (%) [2]: 0% | Population Membrane Permeable-Phenotype (%) [2]: 2% and 8% | Population Mitochondria Different-Phenotype (%) [2]: 1% and 0% | Population Mitotic Cells (%) [2]: 42% and 35% | Population Normal (%) [2]: 99% | Population Pyknosed Nuclei (%) [2]: 25% and 33% | Population Tubulin-Different-Phenotype (%) [2]: 22% and 19% | Total Cell Count [2]: 271 and 238 | Population Apoptotic (%) [3]: 50% and 43% | Population Fragmented Nuclei (%) [3]: 14% and 7% | Population Healthy Nuclei (%) [3]: 55% and 66% | Population Hoechst High Intensity Objects (%) [3]: 0% | Population Membrane Permeable-Phenotype (%) [3]: 7% | Population Mitochondria Different-Phenotype (%) [3]: 0% and 1% | Population Mitotic Cells (%) [3]: 49% and 56% | Population Normal (%) [3]: 100% | Population Pyknosed Nuclei (%) [3]: 29% and 25% | Population Tubulin-Different-Phenotype (%) [3]: 26% and 11% | Total Cell Count [3]: 193 and 267 | Population Apoptotic (%) [4]: 81% and 68% | Population Fragmented Nuclei (%) [4]: 10% | Population Healthy Nuclei (%) [4]: 64% and 51% | Population Hoechst High Intensity Objects (%) [4]: 0% | Population Membrane Permeable-Phenotype (%) [4]: 4% | Population Mitochondria Different-Phenotype (%) [4]: 1% | Population Mitotic Cells (%) [4]: 18% and 31% | Population Normal (%) [4]: 99% and 100% | Population Pyknosed Nuclei (%) [4]: 25% and 37% | Population Tubulin-Different-Phenotype (%) [4]: 27% and 18% | Total Cell Count [4]: 281 and 247 | Population Apoptotic (%) [5]: 66% and 59% | Population Fragmented Nuclei (%) [5]: 18% and 9% | Population Healthy Nuclei (%) [5]: 53% and 64% | Population Hoechst High Intensity Objects (%) [5]: 1% and 0% | Population Membrane Permeable-Phenotype (%) [5]: 14% and 11% | Population Mitochondria Different-Phenotype (%) [5]: 0% | Population Mitotic Cells (%) [5]: 33% and 40% | Population Normal (%) [5]: 98% and 100% | Population Pyknosed Nuclei (%) [5]: 27% and 26% | Population Tubulin-Different-Phenotype (%) [5]: 38% and 17% | Total Cell Count [5]: 197 and 276 | Population Apoptotic (%) [6]: 76% and 77% | Population Fragmented Nuclei (%) [6]: 11% and 12% | Population Healthy Nuclei (%) [6]: 46% and 64% | Population Hoechst High Intensity Objects (%) [6]: 0% | Population Mitochondria Different-Phenotype (%) [6]: 0% and 1% | Population Mitotic Cells (%) [6]: 23% and 22% | Population Normal (%) [6]: 99% and 100% | Population Pyknosed Nuclei (%) [6]: 42% and 22% | Population Tubulin-Different-Phenotype (%) [6]: 45% and 39% | Total Cell Count [6]: 261 and 279
